Yeast life ext: compounds extending yeast replicative lifespan, primary screen, S. cerevisiae, OD615 | S. cerevisiae growth with nicotinamide; deaD strain in restrictive glucose medium | inhibition of the nicotinamide effect, % at 10 µM | actives 0.68% (n = 130,000);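 active = inhibition above a set limit, placed 3 SD over the median of all compounds, cut at about 26% in these data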
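System: DeaD-strain S. cerevisiae / Buffer or medium: CSMM-D, restrictive glucose (dextrose) synthetic minimal medium / Probe or stimulus: nicotinamide, 1.5 mM, co-present with compound / Compound: one concentration, 10 µM, DMSO 0.25% / Incubation: 48 h compound exposure at 30 °C, humidified / Technique: optical density (absorbance) at 615 nm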
Measles CPE: compounds protecting cells from measles virus cytopathic effect, primary screen, measles RdRp inhibitor project, single point, MLSMR library, absorbance. Measles virus-infected cells, CPE protection. protection (pct of control), % at 4 µM. actives 1.5% (n = 140,000). AID 841, 2007; in the data active = protection mostly above about 24%, no sharp cut-off; inactive = mostly below about 26%
Arbovirus inh: antivirals against arbovirus infection, primary screen, cell-based, full library, 10K replicate subset | arbovirus infection cell-based antiviral screen | inhibition, % at 10 µM | actives 0.37% (n = 200,000); in the data active = inhibition above about 30%
Yeast growth inh: growth inhibitors of yeast BB579 in restrictive medium, primary screen, yeast lifespan-shortening project, S. cerevisiae; inhibition, % at 10 µM; OD615, 48 h; actives 0.51% (n = 140,000);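 active = inhibition above a set limit, 3 SD over the mean compound inhibition, cut at about 44% in these data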
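Detection: OD615 turbidity measurement; Material: Saccharomyces cerevisiae DeaD strain BB579, replicative lifespan model yeast; Timing: 48 h exposure, 30 °C; Doses: single 10 µM dose; Medium: CSMM-D restrictive synthetic medium containing dextrose (glucose); Controls: amphotericin B at 10 µg/mL as positive control.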
Efa HMGR inh: inhibitors of E. faecalis class II HMGR, primary screen, biochemical, Enterococcus faecalis. purified E. faecalis HMGR, NADPH absorbance 340 nm kinetic. inhibition, % at 10 µM. actives 0.41% (n = 190,000). AID 1066, 2008;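 active = inhibition above a set limit, the median over all tested compounds plus 3 SD, cut at about 9.5% in these data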;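 also: enzyme runs in reverse so mevalonate oxidation gives rising NADPH absorbance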
Rad51 HR inh: human RAD51 strand exchange inhibitors, primary screen, biochemical, fluorescence. actives 0.085% (n = 200,000). DNA repair protein RAD51 homolog 1 (Homo sapiens), Q06609. hRad51 DNA strand exchange, fluorescence dequenching. inhibition, % at 10 µM;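 active = inhibition above 40% at the single screening dose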
Target sequence (Q06609 whole entry, looked up): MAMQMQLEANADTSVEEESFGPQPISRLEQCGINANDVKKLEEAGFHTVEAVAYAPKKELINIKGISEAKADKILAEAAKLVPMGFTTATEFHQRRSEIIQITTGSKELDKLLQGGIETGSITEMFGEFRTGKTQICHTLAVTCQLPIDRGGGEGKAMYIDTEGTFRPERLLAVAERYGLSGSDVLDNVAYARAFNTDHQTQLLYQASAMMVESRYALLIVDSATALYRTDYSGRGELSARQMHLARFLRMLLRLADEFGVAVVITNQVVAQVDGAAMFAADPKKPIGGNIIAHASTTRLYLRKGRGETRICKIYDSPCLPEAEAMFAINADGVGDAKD
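material = hRad51 filaments on single-stranded DNA | timing = filaments 15 min 37 °C, then compound 30 min | signal = FRET fluorescence dequenching, excitation 485 nm, emission 520 nm | benchmarks = control wells and blank wells on each plate | evaluation = percent inhibition relative to plate controls and blanks | compound = 10 µM final, single point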
Of the large screens only hits and unclear results are named; the others gave an inactive call. A selection: hits, their analogues and other compounds. The true share with any hit is near 2.4%.

COCCN(C(=O)Nc1ccccc1)c1ccccc1C	Measles CPE 57.5
OCCNc1ncnc2c1c(-c1ccccc1)c(-c1ccccc1)n2Cc1ccco1	none
Cc1ccccc1-c1oc(C)c(C)[n+]1[O-]	Efa HMGR inh 15.3 (no result: Yeast life ext, Measles CPE, Yeast growth inh)
CC(C)C(c1nnnn1Cc1ccccc1)N1CCN(Cc2ccc3c(c2)OCO3)CC1 (configuration not stated)	Yeast life ext 65
CS(=O)(=O)Nc1ccccc1C(=O)O	Measles CPE 51.0
CC(=O)Nc1ccc(Cc2nc3ccccc3[nH]2)cc1	Efa HMGR inh 16 (no result: Yeast life ext, Measles CPE, Yeast growth inh)
O=C(CSc1nc2ccccc2c(=O)n1Cc1ccco1)N1CCCCCC1	Measles CPE 45.2
O=C(COCc1nc2ccccc2c(=O)[nH]1)NCC1CCCCC1	Efa HMGR inh 15 (no result: Yeast life ext)
COc1cc(-c2cc(C(=O)O)c3c(OC)c(OC)c(OC)cc3n2)ccc1O	none (no result: Rad51 HR inh)
O=C1CCN(S(=O)(=O)c2ccccc2)CCN1CCOCc1cccc(F)c1	none (no result: Yeast life ext, Measles CPE, Arbovirus inh, Yeast growth inh, Efa HMGR inh)
CCN(CC)c1ccc2cc(C(C)=O)c(=O)oc2c1	Measles CPE 43
COc1ccc(-c2ccc(OC)cc2)cc1	none (no result: Yeast life ext)
CCOc1ccc(-c2nnc(Nc3ccc(OC)c(C(=O)N4CCCCC4)c3)c3ccccc23)cc1	none
Cc1c(CN2CCc3c([nH]c4ccccc34)C2C2CCCCC2)cnn1C (configuration not stated)	Efa HMGR inh 18.6 (no result: Yeast life ext, Measles CPE, Yeast growth inh)
Cc1ccc(-n2cnc(N)c2C(=O)c2cccc([N+](=O)[O-])c2)cc1	none (no result: Yeast life ext, Measles CPE, Arbovirus inh, Yeast growth inh, Efa HMGR inh)
CS(=O)(=O)Nc1ccc(N2CCN(c3ccc(C(F)(F)F)cn3)CC2)nc1	none (no result: Yeast life ext, Measles CPE, Arbovirus inh, Yeast growth inh, Efa HMGR inh)
O=C(/C=C/c1ccc(S(=O)(=O)NCc2ccco2)cc1)N1CCN(c2ccccc2)CC1	none (no result: Yeast life ext, Measles CPE, Yeast growth inh)
Cc1ccccc1Oc1cc(-n2ncc(Cl)c(Cl)c2=O)ncn1	Yeast life ext 46
COc1ccc(CCNC(=O)COC(=O)c2ccco2)cc1OC	Measles CPE 39.0
Cc1nnc2sc(SCc3cccc(Cl)c3)nn2c1=O	Arbovirus inh 31 (no result: Yeast life ext, Measles CPE, Yeast growth inh)
CC(=O)OCCn1c(Br)nc2c1c(=O)[nH]c(=O)n2C	none
CCOC(=O)Cn1c2ccccc2c2nc(C)sc21	none (no result: Yeast life ext, Measles CPE, Yeast growth inh, Rad51 HR inh)
CCN(CC)S(=O)(=O)c1cccc(-c2nnc(SCc3nc4ccccc4s3)o2)c1	none
O=C(Nc1ccc(NC(=O)C2CC2)nc1)c1cccs1	Measles CPE 56.7
Cc1cc(C)n(-c2ncnc3ccccc23)n1	none (no result: Yeast life ext, Measles CPE, Yeast growth inh)
O=C(c1ccccc1)N1CC(COc2ccccc2)OC(c2ccco2)O1 (configuration not stated)	Yeast life ext 26.7
O=C(CC1C(=O)NCCN1C(=S)Nc1ccccc1)Nc1ccc2c(c1)OCCO2 (configuration not stated)	none
Cn1c(=O)c2c(ncn2CC(=O)Nc2ccccc2)n(C)c1=O	none
CC(=O)N1CCc2cc(S(=O)(=O)NCCN3CCC(C)CC3)ccc21	Measles CPE 38.0
O=C(/C=C/c1cccc([N+](=O)[O-])c1)c1cccs1	Yeast life ext 28.2
COc1ccc(C(=O)Nc2cc(Cl)ccc2OC(=O)c2ccc(OC)cc2)cc1	none
COc1ccc(C(=O)Cc2ccc(OC)c(OC)c2)c(OC)c1	Measles CPE 60.9
Cn1c(=O)c2nc(-c3ccccc3)oc2c2ccccc21	Yeast growth inh 78
COc1ccccc1NC(=O)c1ccc(S(=O)(=O)N2CCOCC2)cc1	none
O=C(O)COc1ccc(NC(=O)c2cccs2)cc1	Measles CPE 48.4 (no result: Yeast life ext)
CC1=C(C(N)=O)C(c2ccc(Cl)cc2Cl)n2ncnc2N1 (configuration not stated)	none
O=C(Nc1scc(-c2cccs2)c1C(=O)O)c1cccs1	Yeast life ext 35, Arbovirus inh 50
S=C(NCC1CCCO1)Nc1ccccc1 (configuration not stated)	none (no result: Yeast life ext, Measles CPE, Yeast growth inh)
N#CC(C#N)=C1C(=O)N(CCN2CCOCC2)c2ccccc21	none (no result: Yeast life ext, Measles CPE, Arbovirus inh, Yeast growth inh, Efa HMGR inh)
COc1ccc(Nc2cnn(-c3nc4ccccc4s3)c(=O)c2Cl)cc1	Yeast growth inh 78
CCOc1ccccc1/C=c1\sc2ncnn2c1=O	Yeast life ext 49
Cc1cc(C)c2c(c1)/C(=N\N=c1\sc3ccccc3n1C)C(=O)N2	none (no result: Yeast life ext, Measles CPE, Arbovirus inh, Yeast growth inh, Efa HMGR inh)
COc1ccc(S(N)(=O)=O)cc1C(N)=O	none (no result: Yeast life ext, Measles CPE, Yeast growth inh)
CCCCCc1nnc(NC(=O)C(=O)OCC)s1	Yeast life ext 39
Cc1cc(C)nc(S/C=C/C(=O)c2ccc(F)cc2)n1	none (no result: Yeast life ext, Measles CPE, Arbovirus inh, Yeast growth inh, Efa HMGR inh)
O/N=C\c1ccc(-c2ccccc2)o1	Measles CPE 31
CN(CCOC(=O)c1ccc2c(c1)OCCO2)Cc1ccccc1	none
CCC(C)c1ccccc1NC(=O)C(C)N(C)Cc1cccc(OC)c1 (configuration not stated)	none (no result: Yeast life ext, Measles CPE, Yeast growth inh)
CC1CCCN(Cc2csc(N)n2)C1 (configuration not stated)	none (no result: Yeast life ext, Measles CPE, Yeast growth inh)
COc1ccccc1N1C(=O)C2C(c3ccccc3F)NN(C(=O)c3ccc(C)cc3)C2C1=O (configuration not stated)	Measles CPE 51 (no result: Rad51 HR inh)
CCC1(C)N([O-])C(C)=C(c2ccccc2)[N+]1=O (configuration not stated)	none
Cc1ccc(S(=O)(=O)N2CCN(C(=O)C3CCN(C(=O)c4ccccc4C)CC3)CC2)cc1C	none (no result: Yeast life ext, Measles CPE, Yeast growth inh)
O=C(COC(=O)CCc1c[nH]c2ccccc12)NC1CCS(=O)(=O)C1 (configuration not stated)	Efa HMGR inh 15 (no result: Yeast life ext)
COc1ccc(S(=O)(=O)N2CCCN(CC(=O)C(C)(C)C)CC2)cc1	Measles CPE 48.2 (no result: Rad51 HR inh)
CCOc1ccc2nc(-c3ccc(OC)c(OC)c3)cc(C(=O)O)c2c1	Yeast life ext 51
O=C(c1ccc2c(c1)OCO2)N1CCC(Cc2ccccc2)CC1	none (no result: Yeast life ext, Measles CPE, Arbovirus inh, Yeast growth inh, Efa HMGR inh)
CN1C(=O)C(O)(CC(=O)/C=C/c2ccco2)c2cc(Br)ccc21 (configuration not stated)	none (no result: Yeast life ext, Measles CPE, Yeast growth inh)
CCSc1nnc(NC(=O)CN2C(=O)C3CC=CCC3C2=O)s1 (configuration not stated)	Efa HMGR inh 14.1 (no result: Yeast life ext, Measles CPE, Yeast growth inh)
Nc1nnc(CCS(=O)(=O)c2ccc(Br)cc2)s1	none (no result: Yeast life ext, Measles CPE, Yeast growth inh)
CCC(Oc1ccccc1)C(=O)Nc1cc(C)on1 (configuration not stated)	none
Cc1cc(C(=O)CSc2nc3ccccc3o2)c(C)n1CC1CCCO1 (configuration not stated)	none
Cc1ccc(C(=O)NC(=S)Nc2ccc(S(=O)(=O)N3CCN(C)CC3)cc2)cc1	Measles CPE 63 (no result: Rad51 HR inh)
O=C1CC(N2CCCN(C3CC(=O)N(c4ccc(F)cc4)C3=O)CC2)C(=O)N1c1ccc(F)cc1 (configuration not stated)	Measles CPE 55
CCCc1cc(=O)[nH]c(SCC(=O)c2cc(C)n(-c3c(C)n(C)n(-c4ccccc4)c3=O)c2C)n1	none (no result: Yeast life ext, Measles CPE, Yeast growth inh)
CCOC(=O)Cn1c2ccccc2c2nc3ccccc3nc21	Measles CPE 46.5

Bioassay records (PubChem)
